ChEMBL document CHEMBL4152240, “Synthesis, cytotoxicity and structure-activity relationship of indolizinoquinolinedione derivatives as DNA topoisomerase IB catalytic inhibitors” (2018)
Calls of active or inactive are those of the source. The rule behind the calls is not given here.

How the values were obtained:
[1] = system: DNA; assay: Induction of unwinding effect of Escherichia coli supercoiled pBR322 DNA at 0.3 to 1.2 mg/L preincubated with DNA for 10 mins followed by excess calf thymus TOP1 addition and measured after 30 mins by agarose gel electrophoresis; format: nucleic-acid assay
Method in brief: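 Supercoiled or relaxed pBR322 DNA was preincubated with ethidium bromide (0.3, 0.6, 1.2 mg/L, positive control) for 10 min at room temperature. Excess TOP1 was then added for 30 min at 37 °C. The reaction was stopped with SDS/proteinase K, run on 0.8% agarose in TBE at 4.6 V/cm for 1.5 h, then gel-red stained and UV imaged.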

[2] = system: A549; assay: Cytotoxicity against human A549 cells assessed as growth inhibition after 72 hrs by MTT assay; format: functional; details: A549, 72 h
Method in brief: (§1)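 Five-dose MTT growth assay, compounds predissolved in DMSO, 72 h exposure at 37 C. Cells kept in RPMI-1640 or DMEM, 37 C, 5% CO2, passage 3-6. MTT (1 mg/mL in PBS) added for 4 h, formazan dissolved in DMSO, OD 570 nm. GI50 (50% growth inhibition) by nonlinear regression. Means ± SD, at least three repeats.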

[3] = Cytotoxicity against human RC0.1 cells assessed as growth inhibition after 72 hrs by MTT assay; format: functional
[4] = biological target: T1, Topoisomerase I (Bos taurus) (UniProt Q2HPH0); assay: Inhibition of calf thymus TOP1-mediated relaxation of supercoiled pBR322 DNA at 125 uM after 30 mins by agarose gel electrophoresis relative to control
T1 sequence (whole entry): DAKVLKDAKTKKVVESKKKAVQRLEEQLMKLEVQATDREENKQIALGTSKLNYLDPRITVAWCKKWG
Method in brief: (§2)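 0.5 µg supercoiled pBR322 in buffer (10 mM Tris-HCl pH 7.5, 50 mM KCl, 5 mM MgCl2, BSA, DTT) with 1 unit calf thymus TOP1, with or without compound (0.2-125 µM), 30 min at 37 C. Run on 0.8% agarose/TBE at 4.6 V/cm for 1.5 h, gel red stained. Activity graded in bands (e.g. +++ 81-120%). At least two independent repeats.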

[5] = biological target: T1, Topoisomerase I (Bos taurus); details: 0.2 to 1 uM
[6] = system: DU-145; assay: Cytotoxicity against human DU145 cells assessed as growth inhibition after 72 hrs by MTT assay; format: functional; details: DU-145, 72 h; method in brief: as §1
[7] = system: CCRF-CEM; assay: Cytotoxicity against human CCRF-CEM cells assessed as growth inhibition after 72 hrs by MTT assay; format: functional; method in brief: as §1
[8] = system: Huh-7; assay: Cytotoxicity against human HuH7 cells assessed as growth inhibition after 72 hrs by MTT assay; format: functional; details: Huh-7, 72 h; method in brief: as §1
[9] = system: HCT-116; assay: Induction of apoptosis in human HCT116 cells assessed as early apoptotic cells at 9 uM after 12 hrs by annexin V-FITC/propidium iodide staining-based flow cytometric method (reference value: 0.47 to 1.19%); format: functional
[10] = system: HepG2; assay: Cytotoxicity against human HepG2 cells assessed as growth inhibition after 72 hrs by MTT assay; format: functional; details: HepG2, 72 h
Method in brief: (§3)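 MTT growth assay in drug-resistant sublines and parental lines. HCT116-siTop1 was made by transfecting HCT116 with shRNA vectors expressing TOP1 siRNA. MCF-7, HepG2 and their ADR-resistant lines were gifts. Five-dose DMSO-predissolved compounds for 72 h at 37 C, then MTT 4 h, DMSO solubilization, OD 570 nm. GI50 by nonlinear regression. At least three repeats.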

[11] = system: HCT-116; assay: Induction of apoptosis in human HCT116 cells after 12 hrs by annexin V-FITC/propidium iodide staining-based flow cytometric method; format: functional, cell-based
[12] = system: HCT-116; assay: Induction of apoptosis in human HCT116 cells assessed as late apoptotic cells at 9 uM after 12 hrs by annexin V-FITC/propidium iodide staining-based flow cytometric method (reference value: 0.34 to 0.81%); format: functional
[13] = system: HCT-116; assay: Cytotoxicity against human HCT116 cells assessed as growth inhibition after 72 hrs by MTT assay; format: functional; details: HCT-116, 72 h; method in brief: as §1
[14] = system: HCT-116; assay: Induction of apoptosis in human HCT116 cells assessed as viable cells at 9 uM after 12 hrs by annexin V-FITC/propidium iodide staining-based flow cytometric method (reference value: 97.60 to 98.95%); format: functional; details: HCT-116, 12 h, read-out: Activity
[15] = Cytotoxicity against human HepG2/ADR cells assessed as growth inhibition after 72 hrs by MTT assay; format: functional; details: HepG2, 72 h; method in brief: as §3
[16] = system: HCT-116; assay: Cytotoxicity against human HCT116 cells expressing TOP1 siRNA assessed as growth inhibition after 72 hrs by MTT assay; format: functional; details: HCT-116, 72 h; method in brief: as §3
[17] = system: HCT-116; assay: Induction of apoptosis in human HCT116 cells assessed as late apoptotic cells at 1 uM after 12 hrs by annexin V-FITC/propidium iodide staining-based flow cytometric method (reference value: 0.34 to 0.81%); format: functional
[18] = system: DNA; assay: Induction of unwinding effect of Escherichia coli relaxed pBR322 DNA at 1 to 9 uM preincubated with DNA for 10 mins followed by excess calf thymus TOP1 addition and measured after 30 mins by agarose gel electrophoresis; format: nucleic-acid assay
Method in brief: (§4)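 Compound (1, 3, 9 µM) preincubated with pBR322 DNA, supercoiled or relaxed, at room temperature for 10 min. Excess TOP1 then added and incubated 30 min at 37 C. Stopped with SDS/proteinase K. Ethidium bromide (0.3-1.2 mg/L) as positive control. Run on 0.8% agarose in TBE at 4.6 V/cm for 1.5 h, stained with gel red, UV visualized.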

[19] = Resistance ratio of GI50 for human HCT116 cells expressing TOP1 siRNA to GI50 for human HCT116 cells; format: functional
Method in brief: (§5)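 Resistance ratio: the GI50 in the resistant or TOP1-knockdown subline divided by the GI50 in the matching parental line.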

[20] = Resistance ratio of GI50 for human RC0.1 cells to GI50 for human DU145 cells; format: functional
[21] = Resistance ratio of GI50 for human MCF7/ADR cells to GI50 for human MCF7 cells; format: functional; method in brief: as §5
[22] = system: NCI/ADR-RES; assay: Cytotoxicity against human MCF7/ADR cells assessed as growth inhibition after 72 hrs by MTT assay; format: functional; method in brief: as §3
[23] = system: HCT-116; assay: Induction of apoptosis in human HCT116 cells assessed as viable cells at 1 uM after 12 hrs by annexin V-FITC/propidium iodide staining-based flow cytometric method (reference value: 97.60 to 98.95%); format: functional; details: HCT-116, 12 h, read-out: Activity
[24] = biological target: T1, Topoisomerase I (Bos taurus); assay: Inhibition of calf thymus TOP1-mediated relaxation of supercoiled pBR322 DNA at 25 uM after 30 mins by agarose gel electrophoresis relative to camptothecin; method in brief: as §2
[25] = system: HCT-116; assay: Induction of apoptosis in human HCT116 cells assessed as early apoptotic cells at 3 uM after 12 hrs by annexin V-FITC/propidium iodide staining-based flow cytometric method (reference value: 0.47 to 1.19%); format: functional
[26] = system: HCT-116; assay: Induction of apoptosis in human HCT116 cells assessed as late apoptotic cells at 3 uM after 12 hrs by annexin V-FITC/propidium iodide staining-based flow cytometric method (reference value: 0.34 to 0.81%); format: functional
[27] = system: MCF7; assay: Cytotoxicity against human MCF7 cells assessed as growth inhibition after 72 hrs by MTT assay; format: functional; details: MCF7, 72 h; method in brief: as §3
[28] = system: DNA; assay: Induction of unwinding effect of Escherichia coli supercoiled pBR322 DNA at 1 to 9 uM preincubated with DNA for 10 mins followed by excess calf thymus TOP1 addition and measured after 30 mins by agarose gel electrophoresis; format: nucleic-acid assay; method in brief: as §4
[29] = Resistance ratio of GI50 for human HepG2/ADR cells to GI50 for human HepG2 cells; format: functional; method in brief: as §5
[30] = biological target: T1, Topoisomerase I (Bos taurus); assay: Inhibition of calf thymus TOP1-mediated relaxation of supercoiled pBR322 DNA after 30 mins by agarose gel electrophoresis; method in brief: as §2
[31] = system: HCT-116; assay: Induction of apoptosis in human HCT116 cells assessed as early apoptotic cells at 1 uM after 12 hrs by annexin V-FITC/propidium iodide staining-based flow cytometric method (reference value: 0.47 to 1.19%); format: functional
[32] = system: HCT-116; assay: Induction of apoptosis in human HCT116 cells assessed as viable cells at 3 uM after 12 hrs by annexin V-FITC/propidium iodide staining-based flow cytometric method (reference value: 97.60 to 98.95%); format: functional; details: HCT-116, 12 h, read-out: Activity

| Structure (SMILES) | GI50 [2] [nM] | inhibition [4] [%] | GI50 [6] [nM] | GI50 [7] [nM] | GI50 [8] [nM] | Activity [9] [%] | Activity [11] | Activity [12] [%] | GI50 [13] [nM] | viability at 9 µM [14] [%] | Activity [17] [%] | Activity [18] | viability at 1 µM [23] [%] | inhibition [24] [%] | Activity [25] [%] | Activity [26] [%] | Activity [28] | inhibition [30] | Activity [31] [%] | viability at 3 µM [32] [%] | also measured |
| --- | --- | --- | --- | --- | --- | --- | --- | --- | --- | --- | --- | --- | --- | --- | --- | --- | --- | --- | --- | --- | --- |
| CC[n+]1c(-c2ccccc2)c2cc(N)ccc2c2ccc(N)cc21 | – | – | – | – | – | – | – | – | – | – | – | – | – | – | – | – | – | – | – | – | Activity [1]: Active |
| CC[C@@]1(O)C(=O)OCc2c1cc1n(c2=O)Cc2cc3ccccc3nc2-1 [CAMPTOTHECIN] | 3 | 58 | 19 | 2 | 6 | – | – | – | – | – | – | – | – | – | – | – | – | – | – | – | GI50 [3]: 7530 nM; inhibition [5]: Active |
| O=C1c2cccnc2C(=O)c2c1c(C(=O)OCCN1CCCC1)c1c(F)cccn21 | 60 | 100 | 82 | 790 | 120 | 10.17 | Dose-dependent effect | 32.1 | 23 | 51.3 | 1.17 | inactive | 97.7 | > 121 | 1.69 | 8.5 | inactive | Dose-dependent effect | 0.79 | 86 | GI50 [10]: 51 nM; GI50 [15]: 380 nM; GI50 [16]: 150 nM; GI50 [3]: 2940 nM; RatioGI50 [19]: 6.5; RatioGI50 [20]: 36.8; RatioGI50 [21]: 1.1; GI50 [22]: 97 nM; GI50 [27]: 89 nM; RatioGI50 [29]: 7.5 |
| O=C1c2cccnc2C(=O)c2c1c(C(=O)OCCN1CCCCC1)c1c(F)cccn21 | 290 | 100 | 91 | 380 | 59 | 2.47 | Dose-dependent effect | 38.17 | 25 | 57.1 | 2.39 | inactive | 95.2 | > 121 | 1.26 | 10.47 | inactive | Dose-dependent effect | 2.12 | 86.9 | – |
| O=C1c2cccnc2C(=O)c2c1c(C(=O)OCCCN1CCCCC1)c1c(F)cccn21 | 72 | 100 | 210 | 350 | 120 | 4.73 | Dose-dependent effect | 31.59 | 27 | 61.7 | 3.98 | inactive | 93.4 | > 121 | 2.5 | 16.74 | inactive | Dose-dependent effect | 2.14 | 79 | – |
